Reference: PMC6682128 (ACS Omega, 2019)

Legend:
Cytotoxicity assay [1] = format: cell-based; details: human
Procedure, shortened: (§1)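 Replicon cells (Huh5-2, Huh7.5-3a or Huh7.5-4a) were seeded at 10^4 per well and grown 24 h in complete DMEM. They were then exposed for three days to serial dilutions of test compound or DMSO solvent. Lysates were assayed for ATP by chemiluminescence, normalised to Bradford total protein. CC50 was obtained by nonlinear regression against log concentration.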

[2] = tested on: HCV genotype 1b (strain Con1) replicon; test: HCV genotype 1b replicon luciferase assay in Huh5-2 cells; format: cell-based, Hepatitis C virus; details: EC50 comparison
[3] = tested on: Huh7.5-4a (ED43) replicon cells; test: Cytotoxicity assay; format: cell-based, human; details: ATP levels
Procedure, shortened: as §1

Cytotoxicity assay [4] = format: cell-based; details: human, Huh7.5-3a (S52) replicon cells
Procedure, shortened: as §1

HCV NS5A (Con1) = format: cell-based, Hepatitis C virus; details: Huh5-2 cells; for cell viability (nuclei staining with propidium iodide): 0.5 and 0.05 nM; for NS5A protein levels by indirect immunofluorescence: highest compound concentration used (0.5 nM)
[5] = tested on: HCV genotype 1b (+) strand RNA; test: HCV RNA quantification by RT-qPCR in Huh5-2 replicon cells; format: cell-based, Hepatitis C virus; details: 0.05 nM compound, Huh5-2 cells, normalized to YWHAZ

CCOC(=O)N[C@H](C(=O)N1CCC[C@H]1C(=O)Nc1ccc(C#CC#Cc2ccc(NC(=O)[C@@H]3CCCN3C(=O)[C@@H](NC(=O)OCC)C(C)C)cc2)cc1)C(C)C [1b, Diethyl((2S,2′S)-((2S,2′S)-(((buta-1,3-diyne-1,4-diylbis(4,1-phenylene))bis(azanediyl))bis(carbonyl))bis(pyrrolidine-2,1-diyl))bis(3-methyl-1-oxobutane-1,2-diyl))dicarbamate]
CC50 at 3 days (Cytotoxicity assay [1]): 2.58 µM | fold more active than compound 1n [2]: 3 fold

CC(C)[C@H](NC(=O)OCc1ccccc1)C(=O)N1CCC[C@H]1C(=O)Nc1ccc(C#CC#Cc2ccc(NC(=O)[C@@H]3CCCN3C(=O)[C@@H](NC(=O)OCc3ccccc3)C(C)C)cc2)cc1 [1e, Dibenzyl((2S,2′S)-((2S,2′S)-(((buta-1,3-diyne-1,4-diylbis(4,1-phenylene))bis(azanediyl))bis(carbonyl))bis(pyrrolidine-2,1-diyl))bis(3-methyl-1-oxobutane-1,2-diyl))dicarbamate]
CC50 at 3 days (Cytotoxicity assay [1]): > 20 µM | fold less active than compound 1b [2]: 28 fold

COC(=O)N[C@H](C(=O)N1CCC[C@H]1C(=O)Nc1cccc(C#CC#Cc2cccc(NC(=O)[C@@H]3CCCN3C(=O)[C@@H](NC(=O)OC)C(C)C)c2)c1)C(C)C [2a, Dimethyl((2S,2′S)-((2S,2′S)-(((buta-1,3-diyne-1,4-diylbis(3,1-phenylene))bis(azanediyl))bis(carbonyl))bis(pyrrolidine-2,1-diyl))bis(3-methyl-1-oxobutane-1,2-diyl))dicarbamate]
CC50, genotype 4a (ED43) [3]: >200 000 nM | CC50 at 3 days (Cytotoxicity assay [1]): > 200 µM | CC50 at 3 days (Cytotoxicity assay [4]): > 200 µM

CC(C)[C@H](NC(=O)OCc1ccccc1)C(=O)N1CCC[C@H]1C(=O)Nc1cccc(C#CC#Cc2cccc(NC(=O)[C@@H]3CCCN3C(=O)[C@@H](NC(=O)OCc3ccccc3)C(C)C)c2)c1 [2e, Dibenzyl((2S,2′S)-((2S,2′S)-(((buta-1,3-diyne-1,4-diylbis(3,1-phenylene))bis(azanediyl))bis(carbonyl))bis(pyrrolidine-2,1-diyl))bis(3-methyl-1-oxobutane-1,2-diyl))dicarbamate]
CC50 at 3 days (Cytotoxicity assay [1]): > 10 µM | fold less active than 2b [2]: 22 fold

CCOC(=O)N[C@@H](CC(C)C)C(=O)N1CCC[C@H]1C(=O)Nc1cccc(C#CC#Cc2cccc(NC(=O)[C@@H]3CCCN3C(=O)[C@H](CC(C)C)NC(=O)OCC)c2)c1 [2f, Diethyl((2S,2′S)-((2S,2′S)-(((buta-1,3-diyne-1,4-diylbis(3,1-phenylene))bis(azanediyl))bis(carbonyl))bis(pyrrolidine-2,1-diyl))bis(4-methyl-1-oxopentane-1,2-diyl))dicarbamate]
CC50, genotype 4a (ED43) [3]: >200 000 nM | CC50 at 3 days (Cytotoxicity assay [1]): > 200 µM | cell viability (nuclei staining with propidium iodide) (HCV NS5A (Con1)): not affected | NS5A protein levels by indirect immunofluorescence (HCV NS5A (Con1)): almost undetectable levels | CC50 at 3 days (Cytotoxicity assay [4]): > 200 µM | HCV RNA replication reduced to (relative to control) [5]: ~90%

CCOC(=O)N[C@H](C(=O)N1CCC[C@@H]1C(=O)Nc1cccc(C#CC#Cc2cccc(NC(=O)[C@H]3CCCN3C(=O)[C@@H](NC(=O)OCC)C(C)C)c2)c1)C(C)C [2j, Diethyl((2S,2′S)-((2R,2′R)-(((buta-1,3-diyne-1,4-diylbis(3,1-phenylene))bis(azanediyl))bis(carbonyl))bis(pyrrolidine-2,1-diyl))bis(3-methyl-1-oxobutane-1,2-diyl))dicarbamate]
CC50 at 3 days (Cytotoxicity assay [1]): > 10 µM

CCOC(=O)N[C@@H](C(=O)N1CCC[C@@H]1C(=O)Nc1cccc(C#CC#Cc2cccc(NC(=O)[C@H]3CCCN3C(=O)[C@H](NC(=O)OCC)C(C)C)c2)c1)C(C)C [2k, Diethyl((2R,2′R)-((2R,2′R)-(((buta-1,3-diyne-1,4-diylbis(3,1-phenylene))bis(azanediyl))bis(carbonyl))bis(pyrrolidine-2,1-diyl))bis(3-methyl-1-oxobutane-1,2-diyl))dicarbamate]
CC50 at 3 days (Cytotoxicity assay [1]): > 10 µM

CCOC(=O)N[C@@H](CC(C)C)C(=O)N1CCC[C@@H]1C(=O)Nc1cccc(C#CC#Cc2cccc(NC(=O)[C@H]3CCCN3C(=O)[C@H](CC(C)C)NC(=O)OCC)c2)c1 [2l, Diethyl((2S,2′S)-((2R,2′R)-(((buta-1,3-diyne-1,4-diylbis(3,1-phenylene))bis(azanediyl))bis(carbonyl))bis(pyrrolidine-2,1-diyl))bis(4-methyl-1-oxopentane-1,2-diyl))dicarbamate]
CC50 at 3 days (Cytotoxicity assay [1]): > 10 µM

CCOC(=O)N[C@H](CC(C)C)C(=O)N1CCC[C@@H]1C(=O)Nc1cccc(C#CC#Cc2cccc(NC(=O)[C@H]3CCCN3C(=O)[C@@H](CC(C)C)NC(=O)OCC)c2)c1 [2m, Diethyl((2R,2′R)-((2R,2′R)-(((buta-1,3-diyne-1,4-diylbis(3,1-phenylene))bis(azanediyl))bis(carbonyl))bis(pyrrolidine-2,1-diyl))bis(4-methyl-1-oxopentane-1,2-diyl))dicarbamate]
CC50 at 3 days (Cytotoxicity assay [1]): > 10 µM

CCOC(=O)N[C@@H](C(=O)N1CCC[C@H]1C(=O)Nc1cccc(C#CC#Cc2cccc(NC(=O)[C@@H]3CCCN3C(=O)[C@H](NC(=O)OCC)C(C)C)c2)c1)C(C)C [2n, Diethyl((2R,2′R)-((2S,2′S)-(((buta-1,3-diyne-1,4-diylbis(3,1-phenylene))bis(azanediyl))bis(carbonyl))bis(pyrrolidine-2,1-diyl))bis(3-methyl-1-oxobutane-1,2-diyl))dicarbamate]
CC50 at 3 days (Cytotoxicity assay [1]): > 20 µM | fold more active than 2b [2]: about 6 fold

COC(=O)N[C@@H](CC(C)C)C(=O)N1CCC[C@H]1C(=O)Nc1cccc(C#CC#Cc2cccc(NC(=O)[C@@H]3CCCN3C(=O)[C@H](CC(C)C)NC(=O)OC)c2)c1 [2o, Dimethyl((2S,2′S)-((2S,2′S)-(((buta-1,3-diyne-1,4-diylbis(3,1-phenylene))bis(azanediyl))bis(carbonyl))bis(pyrrolidine-2,1-diyl))bis(4-methyl-1-oxopentane-1,2-diyl))dicarbamate]
CC50 at 3 days (Cytotoxicity assay [1]): > 20 µM

COC(=O)N[C@H](CC(C)C)C(=O)N1CCC[C@H]1C(=O)Nc1cccc(C#CC#Cc2cccc(NC(=O)[C@@H]3CCCN3C(=O)[C@@H](CC(C)C)NC(=O)OC)c2)c1 [2p, Dimethyl((2R,2′R)-((2S,2′S)-(((buta-1,3-diyne-1,4-diylbis(3,1-phenylene))bis(azanediyl))bis(carbonyl))bis(pyrrolidine-2,1-diyl))bis(4-methyl-1-oxopentane-1,2-diyl))dicarbamate]
CC50, genotype 4a (ED43) [3]: >200 000 nM | CC50 at 3 days (Cytotoxicity assay [1]): > 200 µM | fold more active than 2o [2]: about 3 × 10^5 fold | CC50 at 3 days (Cytotoxicity assay [4]): > 200 µM

CCOC(=O)N[C@H](CC(C)C)C(=O)N1CCC[C@H]1C(=O)Nc1cccc(C#CC#Cc2cccc(NC(=O)[C@@H]3CCCN3C(=O)[C@@H](CC(C)C)NC(=O)OCC)c2)c1 [2q, Diethyl((2R,2′R)-((2S,2′S)-(((buta-1,3-diyne-1,4-diylbis(3,1-phenylene))bis(azanediyl))bis(carbonyl))bis(pyrrolidine-2,1-diyl))bis(4-methyl-1-oxopentane-1,2-diyl))dicarbamate]
CC50, genotype 4a (ED43) [3]: >200 000 nM | CC50 at 3 days (Cytotoxicity assay [1]): > 200 µM | cell viability (nuclei staining with propidium iodide) (HCV NS5A (Con1)): not affected | NS5A protein levels by indirect immunofluorescence (HCV NS5A (Con1)): almost undetectable levels | CC50 at 3 days (Cytotoxicity assay [4]): > 200 µM | HCV RNA replication reduced to (relative to control) [5]: 56%

COC(=O)N[C@H](C(=O)N1CCC[C@H]1c1nc(-c2ccc(-c3ccc(-c4c[nH]c([C@@H]5CCCN5C(=O)[C@@H](NC(=O)OC)C(C)C)n4)cc3)cc2)c[nH]1)C(C)C [daclatasvir, reference compound]
CC50, genotype 4a (ED43) [3]: 17 700 nM | CC50 at 3 days (Cytotoxicity assay [1]): 17.7 µM | CC50 at 3 days (Cytotoxicity assay [4]): 17.7 µM
